The record followed here is ChEMBL document CHEMBL3872233, “Topical Treatment of Leishmania tropica Infection Using (-)-α-Bisabolol Ointment in a Hamster Model: Effectiveness and Safety Assessment” (J Nat Prod, 2016).

Data set [1] deals with Leishmania tropica. The data set can be described thus: Antileishmanial activity against Leishmania tropica MHOM/MA/1988/LEM1314 promastigotes infected in Syrian hamster assessed as reduction in parasite load in foodpad skin at 200 mg administered once daily through oral gavage for 3 weeks starting at week 7 post infection measured 1 week post last dose by qPCR analysis relative to control. Details: scale not given: the % may be the effect or the level left. It is filed as functional. In a few lines:
(§1)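 Hamsters were infected in the footpad and treated daily for 21 days from week 7 post-infection, n = 10/group, and sacrificed 1 week after the last dose. Footpad skin, liver and spleen DNA was assayed by L. tropica-specific TaqMan qPCR (chromosome 29 target), in triplicate with 50 ng DNA per 25 μL reaction. Load was interpolated from Ct on a calibration curve of promastigote DNA, relative to base-ointment controls.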
A general note: Real-time PCR tracks product formation cycle by cycle.

Data set [2] deals with Leishmania tropica. The data set can be described thus: Antileishmanial activity against Leishmania tropica MHOM/MA/1988/LEM1314 promastigotes infected in Syrian hamster assessed as reduction in lesion thickness at […] administered once daily through oral gavage for 3 weeks starting at week 7 post infection measured 1 week post last dose relative to control. The format is functional. Also noted: scale not given: the % may be the effect or the level left. In a few lines: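 L. tropica stationary-phase promastigotes (3 × 10^7 in 50 μL PBS) injected into the left hind footpad. Treatment began at week 7 (+75% footpad thickness) and ran daily for 21 days, n = 10/group. Routes were 50 mg ointment on the lesion (cetyl alcohol/lanolin/petrolatum base), gavage in olive oil, or intralesional meglumine antimoniate 2 mg SbV/kg. Lesion thickness was measured weekly against base-only ointment; sacrifice was 1 week after the last dose.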

For data set [3], the system named is Leishmania tropica. The data set can be described thus: Antileishmanial activity against Leishmania tropica MHOM/MA/1988/LEM1314 promastigotes infected in Syrian hamster assessed as reduction in parasite load in foodpad skin at 5 % administered once daily tropically on footpad for 3 weeks starting at week 7 post infection measured 1 week post last dose by qPCR analysis relative to control. It is filed as functional. Also noted: scale not given: the % may be the effect or the level left. Summed up:
as §1

Data set [4] relates to Syrian golden hamster. Briefly: Toxicity in Syrian hamster assessed as pain at 500 mg/kg, po or 5 % administered tropically on footpad for 28 days. The conditions noted are these: in vivo, 672 h. It is filed as organism-based, Mesocricetus auratus.
The test system of data set [5] is Syrian golden hamster. The data set can be described thus: Toxicity in Syrian hamster infected with Leishmania tropica MHOM/MA/1988/LEM1314 promastigotes assessed as mean serum AST levels at 200 mg/kg administered through oral gavage for 3 weeks starting at week 7 post infection measured 1 week post last dose (reference value: 77.1 +/- 0.9 U/L). The format is organism-based, Mesocricetus auratus. The conditions noted are these: in vivo, 168 h.

The subject of data set [6] is Syrian golden hamster. The data set can be described thus: Toxicity in Syrian hamster infected with Leishmania tropica MHOM/MA/1988/LEM1314 promastigotes assessed as mean serum AST levels at 5 % administered tropically on footpad for 3 weeks starting at week 7 post infection measured 1 week post last dose (reference value: 77.1 +/- 0.9 U/L). The format is organism-based, Mesocricetus auratus. The conditions noted are these: in vivo, topical_or_ocular, 168 h.

Data set [7] concerns Syrian golden hamster. The data set can be described thus: Toxicity in Syrian hamster infected with Leishmania tropica MHOM/MA/1988/LEM1314 promastigotes assessed as mean serum ALT levels at 5 % administered tropically on footpad for 3 weeks starting at week 7 post infection measured 1 week post last dose (reference value: 81.6 +/- 4.9 U/L). The conditions noted are these: in vivo, topical_or_ocular, 168 h. The format is organism-based, Mesocricetus auratus.

For data set [8], the system named is Syrian golden hamster. Briefly: Toxicity in Syrian hamster assessed as mean serum creatinine levels at 500 mg/kg administered through oral gavage for 28 days (reference value: 0.21 +/- 0.2 mg/dl). The format is organism-based, Mesocricetus auratus. The conditions noted are these: in vivo, 672 h.
For data set [9], the system named is Syrian golden hamster. Briefly: Toxicity in Syrian hamster infected with Leishmania tropica MHOM/MA/1988/LEM1314 promastigotes assessed as mean serum creatinine levels at 1 % administered tropically on footpad for 3 weeks starting at week 7 post infection measured 1 week post last dose (reference value: 0.19 mg/dl). The conditions noted are these: in vivo, topical_or_ocular, 168 h. The format is organism-based, Mesocricetus auratus.

The test system of data set [10] is Syrian golden hamster. The data set can be described thus: Toxicity in Syrian hamster infected with Leishmania tropica MHOM/MA/1988/LEM1314 promastigotes assessed as mean serum creatinine levels at 5 % administered tropically on footpad for 3 weeks starting at week 7 post infection measured 1 week post last dose (reference value: 0.19 mg/dl). It is filed as organism-based, Mesocricetus auratus. The conditions noted are these: in vivo, topical_or_ocular, 168 h.

Data set [11] deals with Syrian golden hamster. Briefly: Toxicity in Syrian hamster infected with Leishmania tropica MHOM/MA/1988/LEM1314 promastigotes assessed as mean serum ALP levels at 2.5 % administered tropically on footpad for 3 weeks starting at week 7 post infection measured 1 week post last dose (reference value: 14.4 +/- 0.9 U/L). The conditions noted are these: in vivo, topical_or_ocular, 168 h. The format is organism-based, Mesocricetus auratus.

Data set [12] relates to Syrian golden hamster. The data set can be described thus: Toxicity in Syrian hamster infected with Leishmania tropica MHOM/MA/1988/LEM1314 promastigotes assessed as urea levels at 2.5 % administered tropically on footpad for 3 weeks starting at week 7 post infection measured 1 week post last dose (reference value: 32.5 +/- 0.8 mg/dl). It is filed as organism-based, Mesocricetus auratus. The conditions noted are these: in vivo, topical_or_ocular, 168 h.

The subject of data set [13] is Syrian golden hamster. Briefly: Toxicity in Syrian hamster infected with Leishmania tropica MHOM/MA/1988/LEM1314 promastigotes assessed as spleen weight at 1 % administered tropically on footpad for 3 weeks starting at week 7 post infection measured 1 week post last dose (reference value: 178.8 +/- 1.2 mg). It is filed as organism-based, Mesocricetus auratus. The conditions noted are these: in vivo, topical_or_ocular, 168 h.

The subject of data set [14] is Syrian golden hamster. The data set can be described thus: Toxicity in Syrian hamster assessed as liver weight at 500 mg/kg administered through oral gavage for 28 days (reference value: 4.1 +/- 0.7 g). The format is organism-based, Mesocricetus auratus. The conditions noted are these: in vivo, 672 h.
The subject of data set [15] is Syrian golden hamster. The data set can be described thus: Toxicity in Syrian hamster infected with Leishmania tropica MHOM/MA/1988/LEM1314 promastigotes assessed as liver weight at 2.5 % administered tropically on footpad for 3 weeks starting at week 7 post infection measured 1 week post last dose (reference value: 3.3 +/- 0.2 g). It is filed as organism-based, Mesocricetus auratus. The conditions noted are these: in vivo, topical_or_ocular, 168 h. In a few lines: (§2)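 Infected hamsters were treated daily for 21 days from week 7 post-infection (ointment 1–5%, 200 mg/kg gavage, or intralesional meglumine antimoniate 2 mg SbV/kg). Clinical signs and body weight were monitored during treatment and a 7-day follow-up. After sacrifice, liver and spleen were weighed and serum ALP, ALT, creatinine, urea and AST were measured with kits, compared with untreated infected animals.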

Data set [16] relates to Syrian golden hamster. The data set can be described thus: Toxicity in Syrian hamster infected with Leishmania tropica MHOM/MA/1988/LEM1314 promastigotes assessed as diarrhea at 200 mg/kg administered through oral gavage for 3 weeks starting at week 7 post infection measured during compound dosing or measured 1 week post last dose. The format is organism-based, Mesocricetus auratus. The conditions noted are these: in vivo, 168 h. In a few lines:
as §2

Data set [17] relates to Syrian golden hamster. The data set can be described thus: Toxicity in Syrian hamster infected with Leishmania tropica MHOM/MA/1988/LEM1314 promastigotes assessed as redness at 200 mg/kg administered through oral gavage for 3 weeks starting at week 7 post infection measured during compound dosing or measured 1 week post last dose. The conditions noted are these: in vivo, 168 h. It is filed as organism-based, Mesocricetus auratus. Summed up: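 Infected hamsters (footpad, 3 × 10^7 promastigotes) were gavaged daily for 21 days from week 7 post-infection at 200 mg/kg in olive oil, n=10.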

The test system of data set [18] is Leishmania tropica. The data set can be described thus: Antileishmanial activity against Leishmania tropica MHOM/MA/1988/LEM1314 promastigotes infected in Syrian hamster assessed as reduction in parasite load in liver at 2 mg/kg administered intralesionally once daily on footpad for 3 weeks starting at week 7 post infection measured 1 week post last dose by qPCR analysis relative to control. It is filed as functional, organism-based. Summed up:
as §1

Data set [19] deals with Leishmania tropica. Briefly: Antileishmanial activity against Leishmania tropica MHOM/MA/1988/LEM1314 promastigotes infected in Syrian hamster assessed as reduction in parasite load in spleen at 1 % administered once daily tropically on footpad for 3 weeks starting at week 7 post infection measured 1 week post last dose by qPCR analysis relative to control. The format is functional. In a few lines:
as §1

The subject of data set [20] is Leishmania tropica. The data set can be described thus: Antileishmanial activity against Leishmania tropica MHOM/MA/1988/LEM1314 promastigotes infected in Syrian hamster assessed as reduction in parasite load in spleen at 2 mg/kg administered intralesionally once daily on footpad for 3 weeks starting at week 7 post infection measured 1 week post last dose by qPCR analysis relative to control. The format is functional, organism-based. Summed up: as §1

Active and inactive are the calls of the source. No cut-off for these calls is given here.

With `CC(C)=CCC[C@](C)(O)[C@@H]1CC=C(C)CC1` [LEVOMENOL], the Activity in the data set with Leishmania tropica [1] is 74%; in the data set on Leishmania tropica [2], 62.5%; in the data set on Leishmania tropica [3], 82%; with Syrian golden hamster [4] it was “Non-Toxic”; in the data set on Syrian golden hamster [5], 77.9 U/L; in the data set with Syrian golden hamster [6], 73 U/L. For the same compound, the Activity in the data set on Syrian golden hamster [7] came out at 81.8 U/L; in the data set on Syrian golden hamster [8], 0.19 mg/dL; with Syrian golden hamster [9], 0.22 mg/dL; in the data set on Syrian golden hamster [10], 0.18 mg/dL; in the data set on Syrian golden hamster [11] it was 13.3 U/L; with Syrian golden hamster [12], 33.6 mg/dL. The Activity in the data set on Syrian golden hamster [13] is listed as 175.3 mg; with Syrian golden hamster [14] it was 3.5 g; with Syrian golden hamster [15], 3.3 g; with Syrian golden hamster [16], “Non-Toxic”; in the data set on Syrian golden hamster [17] it was “Non-Toxic”. For the same compound, the result in the data set with Leishmania tropica [18], in the data set on Leishmania tropica [19] and in the data set on Leishmania tropica [20] was Active.
